Data published in ChEMBL document CHEMBL3813647, “Discovery of an Orally Active and Liver-Targeted Prodrug of 5-Fluoro-2'-Deoxyuridine for the Treatment of Hepatocellular Carcinoma” (J Med Chem, 2016).
Values belong to the compound of their own block, whether it stands above or below them.

Tests used:
[1] = test system: Plasma; assay: AUC (infinity) in Sprague-Dawley rat plasma assessed as FDUR formation at 49.87 mg/kg administered through oral gavage measured up to 24 hrs by HPLC-MS/MS analysis; format: ADME, organism-based; design: dose 49.87 mg/kg, route oral, time infinity; conditions: in vivo
How it was run: (§1)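 Male Sprague-Dawley rats (220 ± 20 g), single gavage of 0.096 mmol/kg. FDUR was dosed in H2O; the prodrugs were dosed in 20% hydroxypropyl-β-cyclodextrin. n = 3 per time point, sampled at 0.25–24 h. Plasma (EDTA-K2, cardiac puncture) and freeze-clamped liver were homogenized in 20 mM EDTA-K2/70% MeOH. Analytes measured by HPLC-MS/MS in ESI negative mode.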

[2] = Cytotoxicity against human SMMC7721 cells assessed as reduction in cell viability after 72 hrs by MTT assay; format: functional, cell-based; conditions: SMMC-7721, 72 h
How it was run: (§2)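 Cells in RPMI-1640 with 10% FBS, seeded at 4 × 10³ per well and attached for 24 h. Compound (DMSO ≤0.5% final) added for 72 h at 37 °C, 5% CO2. Viability read by MTT. IC50 set against 0.5% DMSO-treated cells taken as 100% viable. Mean of two independent experiments, each run in triplicate.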

[3] = Ratio of FdUMP AUC (infinity) in Sprague-Dawley rat liver to FDUR AUC (infinity) in Sprague-Dawley rat plasma at 49.87 mg/kg administered through oral gavage; format: ADME, organism-based; conditions: in vivo
How it was run: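 Male Sprague-Dawley rats (220 20 g), single gavage of 0.096 mmol/kg prodrug in 20% hydroxypropyl-β-cyclodextrin. Blood by cardiac puncture under isoflurane and liver at 0.25–24 h, n = 3 per time point. Liver freeze-clamped and homogenized in 20 mM EDTA-K2/70% MeOH. FdUMP (liver) and FDUR (plasma) by HPLC-MS/MS, negative ESI. Index = AUC(inf) liver FdUMP / AUC(inf) plasma FDUR.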

[4] = test system: Liver; assay: AUC (infinity) in Sprague-Dawley rat liver assessed as FdUMP formation at 49.87 mg/kg administered through oral gavage measured up to 24 hrs by HPLC-MS/MS analysis; format: ADME, organism-based; design: dose 49.87 mg/kg, time infinity, route oral; conditions: in vivo; how it was run: as §1
[5] = test system: Plasma; assay: Cmax in Sprague-Dawley rat plasma assessed as 5-FU formation at 49.87 mg/kg administered through oral gavage measured up to 24 hrs by HPLC-MS/MS analysis; format: ADME, organism-based; design: dose 49.87 mg/kg, route oral; conditions: in vivo; how it was run: as §1
[6] = test system: Liver; assay: Cmax in Sprague-Dawley rat liver assessed as FdUMP formation at 49.87 mg/kg administered through oral gavage measured up to 24 hrs by HPLC-MS/MS analysis; format: ADME, organism-based; design: dose 49.87 mg/kg, route oral; conditions: in vivo; how it was run: as §1
[7] = test system: Liver; assay: Drug metabolism in phenobarbital/beta-napthoflavone treated Sprague-Dawley rat liver S9 fraction assessed as prodrug activation at 50 uM preincubated for 5 mins followed by NADPH addition measured up to 60 mins by HPLC-MS/MS analysis; format: ADME, subcellular; conditions: s9, 1 h
How it was run: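 S9 prepared from livers of Sprague-Dawley rats dosed i.g. with phenobarbital/β-naphthoflavone for 3 days. Incubation: 100 mM KH2PO4 pH 7.4, 5 mg/mL S9, compound at 50 μM, 5 min preincubation at 37 °C, then 2 mM NADPH. Samples at 0–60 min, MeOH extraction, FdUMP (m/z 325→129) measured by HPLC-MS/MS. Triplicate.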

[8] = test system: Liver; assay: Cmax in Sprague-Dawley rat liver assessed as FDUR formation at 49.87 mg/kg administered through oral gavage measured up to 24 hrs by HPLC-MS/MS analysis; format: ADME, organism-based; design: dose 49.87 mg/kg, route oral; conditions: in vivo; how it was run: as §1
[9] = test system: Liver; assay: AUC (infinity) in Sprague-Dawley rat liver assessed as FDUR formation at 49.87 mg/kg administered through oral gavage measured up to 24 hrs by HPLC-MS/MS analysis; format: ADME, organism-based; design: dose 49.87 mg/kg, route oral, time infinity; conditions: in vivo; how it was run: as §1
[10] = Half life in rat plasma by HPLC analysis; format: ADME, cell-free
How it was run: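 Rat plasma, 37 °C. Compound added from a 2.5 mM stock, sampled at 0–24 h, quenched with MeOH. Analyzed by HPLC-UV at 267 nm (C8 column, MeOH:H2O 68:32). Triplicate samples.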

[11] = test system: Plasma; assay: Cmax in Sprague-Dawley rat plasma assessed as FDUR formation at 49.87 mg/kg administered through oral gavage measured up to 24 hrs by HPLC-MS/MS analysis; format: ADME, organism-based; design: dose 49.87 mg/kg, route oral; conditions: in vivo; how it was run: as §1
[12] = Half life in human plasma by HPLC-MS/MS analysis; format: ADME, cell-free
How it was run: (§3)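 Compound at 1 μg/mL final in dog or human plasma, 37 °C. Sampled at 0–24 h and quenched with ice-cold MeOH containing internal standard. Parent measured by LC-MS/MS in ESI negative mode; t1/2 calculated from percent remaining versus 0 h.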

[13] = Cytotoxicity against human LO2 cells assessed as reduction in cell viability after 72 hrs by MTT assay; format: cell-based; conditions: L02, 72 h; how it was run: as §2
[14] = Half life in dog plasma by HPLC-MS/MS analysis; format: ADME, cell-free, Canis lupus familiaris; how it was run: as §3
[15] = test system: Liver; assay: Drug uptake in Sprague-Dawley rat liver S9 fraction treated with (S)-Isopropyl 2-(((R)-(((2R,3S,5R)-5-(5-fluoro-2,4-dioxo 3,4-dihydropyrimidin-1(2H)-yl)-3-hydroxytetrahydrofuran-2-yl)methoxy)((2-methylbenzyl)oxy)phosphoryl)amino)propanoate at 20 ug/mL preincubated for 5 mins followed by NADPH addition measured at 20 mins by HPLC-MS/MS analysis; format: ADME, subcellular; conditions: s9, 20 min
How it was run: (§4)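 Rat liver S9 (10 mg/mL) incubated with compound at 20 μg/mL. Parent, intermediate A and FdUMP followed over time by HPLC-MS/MS. Negative control run without NADPH.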

[16] = test system: Liver; assay: AUC (infinity) in Sprague-Dawley rat liver assessed as FdUMP formation at 23.62 mg/kg administered through oral gavage measured up to 24 hrs by HPLC-MS/MS analysis; format: ADME, organism-based; design: dose 23.62 mg/kg, time infinity, route oral; conditions: in vivo; how it was run: as §1
[17] = test system: Plasma; assay: Cmax in Sprague-Dawley rat plasma assessed as 5-FU formation at 23.62 mg/kg administered through oral gavage measured up to 24 hrs by HPLC-MS/MS analysis; format: ADME, organism-based; design: dose 23.62 mg/kg, route oral; conditions: in vivo; how it was run: as §1
[18] = test system: Liver; assay: Cmax in Sprague-Dawley rat liver assessed as FdUMP formation at 23.62 mg/kg administered through oral gavage measured up to 24 hrs by HPLC-MS/MS analysis; format: ADME, organism-based; design: dose 23.62 mg/kg, route oral; conditions: in vivo; how it was run: as §1
[19] = test system: Plasma; assay: AUC (infinity) in Sprague-Dawley rat plasma assessed as FDUR formation at 23.62 mg/kg administered through oral gavage measured up to 24 hrs by HPLC-MS/MS analysis; format: ADME, organism-based; design: dose 23.62 mg/kg, time infinity, route oral; conditions: in vivo; how it was run: as §1
[20] = test system: Liver; assay: AUC (infinity) in Sprague-Dawley rat liver assessed as 5-FU formation at 23.62 mg/kg administered through oral gavage measured up to 24 hrs by HPLC-MS/MS analysis; format: ADME, organism-based; design: dose 23.62 mg/kg, time infinity, route oral; conditions: in vivo; how it was run: as §1
[21] = Ratio of FdUMP AUC (infinity) in Sprague-Dawley rat liver to FDUR AUC (infinity) in Sprague-Dawley rat plasma at 23.62 mg/kg administered through oral gavage; format: ADME, organism-based; conditions: in vivo
[22] = test system: Plasma; assay: Cmax in Sprague-Dawley rat plasma assessed as FDUR formation at 23.62 mg/kg administered through oral gavage measured up to 24 hrs by HPLC-MS/MS analysis; format: ADME, organism-based; design: dose 23.62 mg/kg, route oral; conditions: in vivo; how it was run: as §1
[23] = test system: Plasma; assay: AUC (infinity) in Sprague-Dawley rat plasma assessed as 5-FU formation at 23.62 mg/kg administered through oral gavage measured up to 24 hrs by HPLC-MS/MS analysis; format: ADME, organism-based; design: dose 23.62 mg/kg, route oral, time infinity; conditions: in vivo; how it was run: as §1
[24] = test system: Liver; assay: Cmax in Sprague-Dawley rat liver assessed as 5-FU formation at 23.62 mg/kg administered through oral gavage measured up to 24 hrs by HPLC-MS/MS analysis; format: ADME, organism-based; design: dose 23.62 mg/kg, route oral; conditions: in vivo; how it was run: as §1
[25] = test system: Mus musculus; assay: Toxicity in KM mouse implanted with mouse H22 cells assessed as body weight level at 60 mg/kg administered daily through oral gavage after 8 days (reference value: 22.1 +/- 0.8g); format: organism-based; conditions: in vivo, 192 h
[26] = test system: H22; assay: Antitumor activity against mouse H22 cells implanted in KM mouse assessed as tumor growth inhibition at 60 mg/kg administered daily through oral gavage after 8 days; format: functional; conditions: 192 h
How it was run: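 Syngeneic H22 hepatoma: 2 × 10⁶ cells injected s.c. in the axilla (0.9% saline) of female KM mice, n = 10 per group. From day 2, daily oral gavage for 8 days. Test agent given in 35% PEG400; sorafenib suspended in 0.5% CMC-Na. Tumor weight taken on day 8; inhibition rate calculated versus the vehicle group.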

[27] = test system: Liver; assay: Drug uptake in Sprague-Dawley rat liver S9 fraction treated with (S)-Isopropyl 2-(((R)-(((2R,3S,5R)-5-(5-fluoro-2,4-dioxo-3,4-dihydropyrimidin-1(2H)-yl)-3-hydroxytetrahydrofuran-2-yl)methoxy)((2-methylbenzyl)oxy)phosphoryl)amino)propanoate at 20 ug/mL after 20 mins by HPLC-MS/MS analysis in absence of NADPH; format: ADME; conditions: s9, 20 min; how it was run: as §4

SMILES: Cc1ccccc1COP(=O)(NCc1ccccc1)OC[C@H]1O[C@@H](n2cc(F)c(=O)[nH]c2=O)C[C@@H]1O (stereo partly specified)
AUC [1]: 41 ng·h/mL
IC50 [2]: 18.6 µM
Ratio AUC [3]: < 3.8
AUC [4]: < 155 ng·h/g
Cmax [5]: 14 ng/mL
Cmax [6]: 55 ng/g
Drug metabolism [7]: 58.4 nmol/min/mg
Cmax [8]: 50 ng/g
AUC [9]: 838 ng·h/g
half-life [10]: > 24 h
Cmax [11]: 40 ng/mL

SMILES: O=c1[nH]c(=O)n([C@H]2C[C@H](O)[C@@H](COP(=O)(NCc3ccccc3)OCc3ccccc3[N+](=O)[O-])O2)cc1F (stereo partly specified)
IC50 [2]: > 500 µM
Drug metabolism [7]: 44.7 nmol/min/mg
half-life [10]: > 24 h

SMILES: O=c1[nH]c(=O)n([C@H]2C[C@H](O)[C@@H](COP(=O)(NCc3ccccc3)OCc3cccc([N+](=O)[O-])c3)O2)cc1F (stereo partly specified)
Drug metabolism [7]: 14.9 nmol/min/mg
half-life [10]: > 24 h

SMILES: O=c1[nH]c(=O)n([C@H]2C[C@H](O)[C@@H](COP(=O)(NCc3ccccc3)OCc3ccccc3)O2)cc1F (stereo partly specified)
IC50 [2]: 365 µM
Drug metabolism [7]: 17.4 nmol/min/mg
half-life [10]: > 24 h

SMILES: O=c1[nH]c(=O)n([C@H]2C[C@H](O)[C@@H](CO)O2)cc1F [FLOXURIDINE]
AUC [16]: < 34 ng·h/g
Cmax [17]: 169 ng/mL
Cmax [18]: 9 ng/g
AUC [19]: 308 ng·h/mL
AUC [20]: 232 ng·h/g
Ratio AUC [21]: < 0.11
Cmax [22]: 180 ng/mL
AUC [23]: 209 ng·h/mL
Cmax [24]: 60 ng/g

SMILES: CNC(=O)c1cc(Oc2ccc(NC(=O)Nc3ccc(Cl)c(C(F)(F)F)c3)cc2)ccn1 [SORAFENIB]
Activity [25]: 26.4 g
inhibition in vivo at 60 mg/kg [26]: 50.8%

SMILES: Cc1ccccc1C(=O)O [TOLUIC ACID]
Drug metabolism [27]: metabolite_detected

Continued, in another order:

Drug metabolism [7]: 26.3 nmol/min/mg
half-life [10]: > 24 h
SMILES: O=c1[nH]c(=O)n([C@H]2C[C@H](O)[C@@H](COP(=O)(NCc3ccccc3)OCc3ccc(F)cc3)O2)cc1F (stereo partly specified)
IC50 [2]: 150 µM

Drug metabolism [7]: 40 nmol/min/mg
half-life [10]: > 24 h
SMILES: O=c1[nH]c(=O)n([C@H]2C[C@H](O)[C@@H](COP(=O)(NCc3ccccc3)OCc3ccc([N+](=O)[O-])cc3)O2)cc1F (stereo partly specified)
IC50 [2]: > 1000 µM

half-life [12]: > 24 h
half-life [14]: > 24 h
half-life [10]: < 0.083 h
SMILES: Cc1ccccc1COP(=O)(N[C@@H](C)C(=O)OC(C)C)OC[C@H]1O[C@@H](n2cc(F)c(=O)[nH]c2=O)C[C@@H]1O (stereo partly specified)
IC50 [2]: 276 µM
IC50 [13]: 333 µM

Drug metabolism [7]: 49.6 nmol/min/mg
half-life [10]: > 24 h
SMILES: O=c1[nH]c(=O)n([C@H]2C[C@H](O)[C@@H](COP(=O)(NCc3ccccc3)OCc3ccccc3Br)O2)cc1F (stereo partly specified)
IC50 [2]: 151 µM

Drug uptake [15]: metabolite_detected
SMILES: O=c1[nH]c(=O)n([C@H]2C[C@H](O)[C@@H](COP(=O)(O)O)O2)cc1F [5-FLUORODEOXYURIDYLATE]
